Laboratory results from ChEMBL document CHEMBL4184148 (Bioorg Med Chem Lett, 2017).

Legend:
Aurora kinase B = Aurora kinase B (Homo sapiens, UniProt Q96GD4); assay: Inhibition of recombinant full length His-tagged human Aurora B expressed in baculovirus expression system by Z'LYTE assay
How it was run: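 Z'LYTE biochemical kinase assay run at the Km ATP concentration for each kinase. IC50 was determined and reported ± standard error.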

[1] = target: Bromodomain-containing protein 4 (Homo sapiens, UniProt O60885); assay: Inhibition of BRD4 (unknown origin) by AlphaScreen assay
[2] = target: Atypical kinase COQ8B, mitochondrial (Homo sapiens) (UniProt Q96D53); assay: Binding affinity to wild-type human full length ADCK4 (M1 to S544 residues) expressed in Escherichia coli BL21 at 1 uM by Kinomescan method relative to control
[3] = target: NUAK family SNF1-like kinase 1 (Homo sapiens) (UniProt O60285); assay: Binding affinity to wild-type human partial length ARK5 (E25 to I332 residues) expressed in Escherichia coli BL21 at 1 uM by Kinomescan method relative to control
How it was run: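 Kinome-wide competition binding panel run by an outside provider, with each compound tested at a single concentration. Activity is read against the kinase panel.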

[4] = target: Cyclin-dependent kinase 7 (Homo sapiens) (UniProt P50613); assay: Binding affinity to wild-type human full length CDK7 (M1 to L344 residues) expressed in HEK293 cells at 1 uM by Kinomescan method relative to control; type: cell-based
How it was run: (§1)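 Run as one kinome-wide competition binding panel with each compound at a single fixed concentration. Results were plotted as a kinome-wide selectivity map.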

[5] = target: Epithelial discoidin domain-containing receptor 1 (Homo sapiens) (UniProt Q08345); assay: Binding affinity to wild-type human partial length DDR1 (R565 to V876 residues) expressed in Escherichia coli BL21 at 1 uM by Kinomescan method relative to control
[6] = target: Mitogen-activated protein kinase 6 (Homo sapiens) (UniProt Q16659); assay: Binding affinity to wild-type human partial length ERK3 (M1 to P413 residues) expressed in Escherichia coli BL21 at 1 uM by Kinomescan method relative to control
[7] = target: Serine/threonine-protein kinase/endoribonuclease IRE1 (Homo sapiens) (UniProt O75460); assay: Binding affinity to wild-type human partial length ERN1 (S551 to E852 residues) expressed in HEK293 cells at 1 uM by Kinomescan method relative to control; type: cell-based
[8] = target: Cyclin-G-associated kinase (Homo sapiens) (UniProt O14976); assay: Binding affinity to wild-type human partial length GAK (G13 to Y338 residues) expressed in Escherichia coli BL21 at 1 uM by Kinomescan method relative to control
[9] = target: Tyrosine-protein kinase JAK1 (Homo sapiens) (UniProt P23458); assay: Binding affinity to wild-type human partial length JAK1 JH1 catalytic domain (V856 to K1154 residues) expressed in Escherichia coli BL21 at 1 uM by Kinomescan method relative to control
[10] = target: Tyrosine-protein kinase JAK2 (Homo sapiens) (UniProt O60674); assay: Binding affinity to wild-type human partial length JAK2 JH1 catalytic domain (A829 to G1132 residues) expressed in HEK293 cells at 1 uM by Kinomescan method relative to control; type: cell-based
[11] = test system: Mast/stem cell growth factor receptor Kit (Homo sapiens), P10721 [D816H]; assay: Binding affinity to human partial length KIT D816H mutant (I571 to D952 residues) expressed in HEK293 cells at 1 uM by Kinomescan method relative to control; type: cell-based
[12] = test system: Mast/stem cell growth factor receptor Kit (Homo sapiens), P10721 [D816V]; assay: Binding affinity to human partial length KIT D816V mutant (I571 to D952 residues) expressed in Escherichia coli BL21 at 1 uM by Kinomescan method relative to control
[13] = target: Dual specificity mitogen-activated protein kinase kinase 1 (Homo sapiens) (UniProt Q02750); assay: Binding affinity to wild-type human full length MEK1 (M1 to V393 residues) expressed in HEK293 cells at 1 uM by Kinomescan method relative to control; type: cell-based; how it was run: as §1
[14] = target: Serine/threonine-protein kinase 26 (Homo sapiens) (UniProt Q9P289); assay: Binding affinity to wild-type human full length MST4 (M1 to P416 residues) expressed in HEK293 cells at 1 uM by Kinomescan method relative to control; type: cell-based; how it was run: as §1
[15] = target: Serine/threonine-protein kinase mTOR (Homo sapiens) (UniProt P42345); assay: Binding affinity to wild-type human partial length MTOR (L1382 to W2549 residues) expressed in HEK293 cells at 1 uM by Kinomescan method relative to control; type: cell-based
[16] = target: Myosin-IIIb (Homo sapiens) (UniProt Q8WXR4); assay: Binding affinity to wild-type human partial length MYO3B (M1 to D357 residues) expressed in Escherichia coli BL21 at 1 uM by Kinomescan method relative to control
[17] = target: Mitogen-activated protein kinase kinase kinase 14 (Homo sapiens) (UniProt Q99558); assay: Binding affinity to wild-type human partial length NIK (L318 to P947 residues) expressed in HEK293 cells at 1 uM by Kinomescan method relative to control; type: cell-based
[18] = target: Serine/threonine-protein kinase PAK 5 (Homo sapiens) (UniProt Q9P286); assay: Binding affinity to wild-type human partial length PAK7 (Y400 to H719 residues) expressed in Escherichia coli BL21 at 1 uM by Kinomescan method relative to control
[19] = target: Platelet-derived growth factor receptor alpha (Homo sapiens) (UniProt P16234); assay: Binding affinity to wild-type human partial length PDGFRA (V575 to D1002 residues) expressed in HEK293 cells at 1 uM by Kinomescan method relative to control; type: cell-based
[20] = target: Phosphatidylinositol 3-kinase C2 domain-containing subunit gamma (Homo sapiens) (UniProt O75747); assay: Binding affinity to wild-type human partial length PIK3C2G (M1 to I1446 residues) expressed in HEK293 cells at 1 uM by Kinomescan method relative to control; type: cell-based
HEK293 = assay: Binding affinity to wild-type Mycobacterium tuberculosis partial length PKNB (M1 to G279 residues) expressed in HEK293 cells at 1 uM by Kinomescan method relative to control; type: cell-based
[21] = target: Protein kinase C iota type (Homo sapiens) (UniProt P41743); assay: Binding affinity to wild-type human partial length PRKCI (H215 to V587 residues) expressed in HEK293 cells at 1 uM by Kinomescan method relative to control; type: cell-based
[22] = target: Rho-associated protein kinase 1 (Homo sapiens) (UniProt Q13464); assay: Binding affinity to wild-type human partial length ROCK1 (M1 to R415 residues) expressed in HEK293 cells at 1 uM by Kinomescan method relative to control; type: cell-based
[23] = target: Ribosomal protein S6 kinase alpha-6 (Homo sapiens) (UniProt Q9UK32); assay: Binding affinity to wild-type human partial length C-terminal RSK4 kinase domain 2 (I401 to Y711 residues) expressed in Escherichia coli BL21 at 1 uM by Kinomescan method relative to control
[24] = target: Serine/threonine-protein kinase 36 (Homo sapiens) (UniProt Q9NRP7); assay: Binding affinity to wild-type human partial length STK36 (M1 to T271 residues) expressed in Escherichia coli BL21 at 1 uM by Kinomescan method relative to control

Sequence of Mast/stem cell growth factor receptor Kit (Homo sapiens), P10721 [D816H] (P10721 whole entry D816H, the tested form may be a part): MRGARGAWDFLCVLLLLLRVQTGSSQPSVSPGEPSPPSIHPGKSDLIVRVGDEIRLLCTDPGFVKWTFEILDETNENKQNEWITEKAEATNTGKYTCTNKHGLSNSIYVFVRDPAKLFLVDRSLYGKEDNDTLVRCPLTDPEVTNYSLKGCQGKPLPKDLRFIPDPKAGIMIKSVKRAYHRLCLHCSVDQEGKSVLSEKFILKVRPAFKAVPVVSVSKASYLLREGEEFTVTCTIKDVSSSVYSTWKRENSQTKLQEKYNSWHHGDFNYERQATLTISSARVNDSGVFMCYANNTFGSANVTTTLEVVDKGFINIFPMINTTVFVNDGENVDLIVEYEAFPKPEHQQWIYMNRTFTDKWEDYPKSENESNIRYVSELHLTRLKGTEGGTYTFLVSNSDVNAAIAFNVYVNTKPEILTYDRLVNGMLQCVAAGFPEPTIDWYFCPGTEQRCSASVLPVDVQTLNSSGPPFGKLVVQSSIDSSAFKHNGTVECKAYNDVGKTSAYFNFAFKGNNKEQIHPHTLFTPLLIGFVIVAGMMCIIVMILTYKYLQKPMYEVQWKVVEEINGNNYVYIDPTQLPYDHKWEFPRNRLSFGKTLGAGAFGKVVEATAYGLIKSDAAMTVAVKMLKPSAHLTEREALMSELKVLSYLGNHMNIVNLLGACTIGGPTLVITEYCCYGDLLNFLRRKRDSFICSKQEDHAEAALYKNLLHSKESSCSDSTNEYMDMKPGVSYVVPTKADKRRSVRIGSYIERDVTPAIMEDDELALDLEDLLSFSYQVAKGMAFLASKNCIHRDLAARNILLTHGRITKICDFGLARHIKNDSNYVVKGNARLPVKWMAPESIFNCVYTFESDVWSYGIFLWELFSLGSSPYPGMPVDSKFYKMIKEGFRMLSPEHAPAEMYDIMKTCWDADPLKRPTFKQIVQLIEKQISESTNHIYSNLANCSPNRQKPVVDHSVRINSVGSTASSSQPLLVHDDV
Sequence of Aurora kinase B (Q96GD4 whole entry): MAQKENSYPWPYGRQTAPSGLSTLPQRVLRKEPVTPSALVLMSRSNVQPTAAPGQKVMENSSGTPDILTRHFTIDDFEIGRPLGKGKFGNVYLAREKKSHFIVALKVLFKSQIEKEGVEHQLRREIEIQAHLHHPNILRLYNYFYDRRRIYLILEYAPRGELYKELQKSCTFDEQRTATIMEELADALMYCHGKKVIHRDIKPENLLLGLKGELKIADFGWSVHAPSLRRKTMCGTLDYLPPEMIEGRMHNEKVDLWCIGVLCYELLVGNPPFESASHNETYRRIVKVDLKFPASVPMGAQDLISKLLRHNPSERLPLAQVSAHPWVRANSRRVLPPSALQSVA
Sequence of Epithelial discoidin domain-containing receptor 1 (Homo sapiens) (Q08345 whole entry, the tested form may be a part): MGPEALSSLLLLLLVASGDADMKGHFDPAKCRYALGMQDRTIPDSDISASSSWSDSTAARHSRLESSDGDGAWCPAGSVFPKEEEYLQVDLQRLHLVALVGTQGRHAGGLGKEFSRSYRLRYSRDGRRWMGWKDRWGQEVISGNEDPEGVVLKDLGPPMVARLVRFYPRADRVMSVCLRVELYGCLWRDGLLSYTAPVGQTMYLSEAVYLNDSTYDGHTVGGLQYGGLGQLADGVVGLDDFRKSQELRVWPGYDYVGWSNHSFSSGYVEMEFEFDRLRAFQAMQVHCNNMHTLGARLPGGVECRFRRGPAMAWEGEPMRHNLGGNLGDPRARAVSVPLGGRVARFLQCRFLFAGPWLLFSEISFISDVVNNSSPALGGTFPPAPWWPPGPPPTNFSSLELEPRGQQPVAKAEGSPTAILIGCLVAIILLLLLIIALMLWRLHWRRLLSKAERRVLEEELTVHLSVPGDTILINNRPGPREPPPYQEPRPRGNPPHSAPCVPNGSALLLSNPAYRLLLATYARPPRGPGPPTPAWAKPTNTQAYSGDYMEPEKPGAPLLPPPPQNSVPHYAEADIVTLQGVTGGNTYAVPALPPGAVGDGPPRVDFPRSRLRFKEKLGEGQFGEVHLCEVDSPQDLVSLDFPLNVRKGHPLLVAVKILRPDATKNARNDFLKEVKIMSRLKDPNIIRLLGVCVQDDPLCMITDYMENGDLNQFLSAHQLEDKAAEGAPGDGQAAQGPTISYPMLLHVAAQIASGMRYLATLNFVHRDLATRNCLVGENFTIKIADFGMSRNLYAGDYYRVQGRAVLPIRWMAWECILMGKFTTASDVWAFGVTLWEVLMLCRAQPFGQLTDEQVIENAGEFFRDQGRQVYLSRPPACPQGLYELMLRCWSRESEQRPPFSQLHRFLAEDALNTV
Sequence of Cyclin-dependent kinase 7 (Homo sapiens) (P50613 whole entry, the tested form may be a part): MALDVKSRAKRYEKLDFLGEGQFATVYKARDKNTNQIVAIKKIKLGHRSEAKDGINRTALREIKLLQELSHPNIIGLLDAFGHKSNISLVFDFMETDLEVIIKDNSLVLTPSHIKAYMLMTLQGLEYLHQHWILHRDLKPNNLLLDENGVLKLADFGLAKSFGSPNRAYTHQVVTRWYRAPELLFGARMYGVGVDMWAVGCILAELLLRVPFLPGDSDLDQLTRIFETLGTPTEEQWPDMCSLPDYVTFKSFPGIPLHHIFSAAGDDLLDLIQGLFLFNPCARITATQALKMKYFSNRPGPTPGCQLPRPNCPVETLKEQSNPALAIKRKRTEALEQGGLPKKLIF
Sequence of Phosphatidylinositol 3-kinase C2 domain-containing subunit gamma (Homo sapiens) (O75747 whole entry, the tested form may be a part): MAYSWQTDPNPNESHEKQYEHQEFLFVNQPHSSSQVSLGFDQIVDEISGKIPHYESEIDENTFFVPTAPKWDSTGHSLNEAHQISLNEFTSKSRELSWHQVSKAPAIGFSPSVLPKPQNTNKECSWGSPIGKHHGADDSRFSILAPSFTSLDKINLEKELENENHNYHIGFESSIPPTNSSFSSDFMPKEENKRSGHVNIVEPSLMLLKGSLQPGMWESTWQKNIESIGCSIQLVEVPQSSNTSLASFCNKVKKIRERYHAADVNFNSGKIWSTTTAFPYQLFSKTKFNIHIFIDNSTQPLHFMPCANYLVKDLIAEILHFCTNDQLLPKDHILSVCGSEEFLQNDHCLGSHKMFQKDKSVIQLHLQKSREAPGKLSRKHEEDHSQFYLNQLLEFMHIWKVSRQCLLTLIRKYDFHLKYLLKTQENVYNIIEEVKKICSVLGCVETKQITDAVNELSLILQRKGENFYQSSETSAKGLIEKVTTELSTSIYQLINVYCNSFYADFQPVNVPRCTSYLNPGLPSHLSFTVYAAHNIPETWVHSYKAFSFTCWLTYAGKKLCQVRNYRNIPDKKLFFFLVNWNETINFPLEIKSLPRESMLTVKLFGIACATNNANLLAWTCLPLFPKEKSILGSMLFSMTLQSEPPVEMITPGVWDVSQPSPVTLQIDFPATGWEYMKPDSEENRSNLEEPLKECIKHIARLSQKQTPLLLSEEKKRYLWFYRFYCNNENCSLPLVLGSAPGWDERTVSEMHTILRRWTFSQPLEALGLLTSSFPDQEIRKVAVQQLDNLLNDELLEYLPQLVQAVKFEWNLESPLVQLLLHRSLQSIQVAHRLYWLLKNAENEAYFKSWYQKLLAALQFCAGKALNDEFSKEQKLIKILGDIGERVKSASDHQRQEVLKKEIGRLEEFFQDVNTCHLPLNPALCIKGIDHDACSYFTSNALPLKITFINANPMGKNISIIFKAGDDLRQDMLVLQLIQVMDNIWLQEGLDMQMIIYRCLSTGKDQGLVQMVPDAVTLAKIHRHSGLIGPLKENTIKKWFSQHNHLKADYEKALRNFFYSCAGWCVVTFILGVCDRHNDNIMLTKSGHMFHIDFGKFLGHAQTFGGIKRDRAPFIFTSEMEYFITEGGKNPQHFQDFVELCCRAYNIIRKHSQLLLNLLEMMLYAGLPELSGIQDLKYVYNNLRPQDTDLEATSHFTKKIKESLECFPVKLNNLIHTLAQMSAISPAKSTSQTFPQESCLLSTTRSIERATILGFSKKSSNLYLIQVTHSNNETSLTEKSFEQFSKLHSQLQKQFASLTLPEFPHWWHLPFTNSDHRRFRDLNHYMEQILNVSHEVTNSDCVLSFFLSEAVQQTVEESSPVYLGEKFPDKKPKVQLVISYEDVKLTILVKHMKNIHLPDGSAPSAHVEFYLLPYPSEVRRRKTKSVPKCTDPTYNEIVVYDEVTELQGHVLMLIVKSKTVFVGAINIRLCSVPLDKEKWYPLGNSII
Sequence of Serine/threonine-protein kinase/endoribonuclease IRE1 (Homo sapiens) (O75460 19-977 limits assumed): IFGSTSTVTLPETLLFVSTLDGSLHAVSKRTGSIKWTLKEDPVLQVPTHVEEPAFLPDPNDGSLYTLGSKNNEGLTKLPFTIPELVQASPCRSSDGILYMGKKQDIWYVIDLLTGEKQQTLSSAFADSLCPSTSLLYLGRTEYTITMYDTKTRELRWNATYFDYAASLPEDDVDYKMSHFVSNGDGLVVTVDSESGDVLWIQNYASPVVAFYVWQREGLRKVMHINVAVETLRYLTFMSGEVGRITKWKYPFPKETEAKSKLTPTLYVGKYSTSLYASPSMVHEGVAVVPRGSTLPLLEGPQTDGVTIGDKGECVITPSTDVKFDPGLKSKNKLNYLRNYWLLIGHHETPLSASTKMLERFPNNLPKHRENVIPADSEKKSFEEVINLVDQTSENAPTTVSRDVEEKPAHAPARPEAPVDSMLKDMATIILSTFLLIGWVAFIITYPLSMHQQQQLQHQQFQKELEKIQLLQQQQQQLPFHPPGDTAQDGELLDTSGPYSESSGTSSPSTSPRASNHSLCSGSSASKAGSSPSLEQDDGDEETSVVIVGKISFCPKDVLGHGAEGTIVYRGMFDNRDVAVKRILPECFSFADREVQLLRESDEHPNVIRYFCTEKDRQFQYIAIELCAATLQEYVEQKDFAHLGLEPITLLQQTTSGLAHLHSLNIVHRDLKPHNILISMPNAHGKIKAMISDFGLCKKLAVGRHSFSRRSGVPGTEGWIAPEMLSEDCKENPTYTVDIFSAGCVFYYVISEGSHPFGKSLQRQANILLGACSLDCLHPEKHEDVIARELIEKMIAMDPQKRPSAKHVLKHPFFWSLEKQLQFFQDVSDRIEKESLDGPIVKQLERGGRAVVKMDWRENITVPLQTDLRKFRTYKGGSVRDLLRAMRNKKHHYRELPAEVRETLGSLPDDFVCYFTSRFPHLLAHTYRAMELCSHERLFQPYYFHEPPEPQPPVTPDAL

SMILES	IC50 (Aurora kinase B) [µM]	IC50 [1] [µM]	Activity [2] [%]	Activity [3] [%]	Activity [4] [%]	Activity [5] [%]	Activity [6] [%]	Activity [7] [%]	Activity [8] [%]	Activity [9] [%]	Activity [10] [%]	Activity [11] [%]	Activity [12] [%]	Activity [13] [%]	Activity [14] [%]	Activity [15] [%]	Activity [16] [%]	Activity [17] [%]	Activity [18] [%]	Activity [19] [%]	other results
C=CC(=O)Nc1ccc(C(=O)Nc2ccc(Nc3ncc4c(n3)N(C)c3ccc(C)cc3C(=O)N4C)cc2)cc1	0.029	37	100	84	80	92	97	87	82	96	100	83	88	100	100	87	100	99	100	91	Activity [20]: 71%; Activity (HEK293): 94%; Activity [21]: 87%; Activity [22]: 100%; Activity [23]: 100%; Activity [24]: 100%
CCC(=O)Nc1ccc(C(=O)Nc2ccc(Nc3ncc4c(n3)N(C)c3ccc(C)cc3C(=O)N4C)cc2)cc1	0.041	34	100	85	66	86	81	100	99	86	70	72	91	52	98	100	100	100	97	63	Activity [20]: 81%; Activity (HEK293): 68%; Activity [21]: 66%; Activity [22]: 72%; Activity [23]: 100%; Activity [24]: 93%
